Counter-ions that a name gives are not always drawn. Like-named read-outs stand apart in the source and are kept apart here.
Key:
RopB = test: PspeB-luxAB reporter, NZ131; format: cell-based, S. pyogenes; details: C medium; 10 µM CsA or valspodar; 300 mM NaCl
How it was run: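 PspeB-luxAB reporter (speB upstream region–luxAB, integrated) grown in C medium to exponential phase (OD600 0.1). Test compound added at 10 µM; 300 mM NaCl used as the suppressing condition. Decanal vapour supplied; 37°C with shaking. OD600 and luminescence read every 15 min for 8 h; relative luminescence taken as maximum cps/OD600.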

Rgg3 = format: binding, Streptococcus pyogenes; details: HTS, duplicate; 0.1 µl of 10 mM compound in 30 µl; 180 nM His6-Sumo-Rgg3, 10 nM FITC-SHP2-C8
How it was run: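 Approved-drug library (1,280 compounds, DMSO stocks) pinned into assay mix of 1× PBS, 0.1 mg/ml BSA, 0.01% Triton X-100 and 5 mM DTT. Plates were shaken 20 s, then held 15 min at room temperature, and polarization was read at ex 485/em 535 nm. Each plate had 32 DMSO negative-control wells and 32 unlabeled SHP2-C8 (1 mM stock) positive-control wells. % inhibition was scaled between the per-plate control means, and plate Z′ was computed.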

ComR [1] = biological target: T1, ComR (Streptococcus mutans serotype c, UniProt Q8DWI6); format: binding, S. mutans; details: read-out: ComR Avg % inhibition
T1 sequence (Q8DWI6 1-304): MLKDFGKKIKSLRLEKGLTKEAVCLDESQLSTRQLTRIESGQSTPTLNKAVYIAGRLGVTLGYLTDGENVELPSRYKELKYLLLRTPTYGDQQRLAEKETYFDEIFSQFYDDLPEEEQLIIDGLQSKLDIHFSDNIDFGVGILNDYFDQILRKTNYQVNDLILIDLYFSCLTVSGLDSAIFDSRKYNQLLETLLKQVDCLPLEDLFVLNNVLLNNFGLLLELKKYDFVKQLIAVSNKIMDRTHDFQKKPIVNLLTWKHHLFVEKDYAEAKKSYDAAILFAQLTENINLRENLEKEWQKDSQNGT

[2] = tested on: Rgg2/3-regulated promoter Pshp2-luxAB (BNL148); test: Pshp2-luxAB luciferase reporter assay, strain BNL148, sSHP2-C8 induced; format: cell-based, S. pyogenes; details: for inhibition of SHP-induced light production (transcription): 10 µM compound with 10 nM SHP2-C8, BNL148; for IC50: Streptococcus pyogenes
S. pyogenes cultures = test: Bacterial growth curves; format: cell-based; details: 10 µM compound with 10 nM sSHP2-C8, 37°C
How it was run: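 S. pyogenes grown at 37°C in chemically defined medium (CDM) to OD600 0.1, then given 10 nM SHP2-C8 alone or with 10 µM test compound. OD600 read every 30 min for 8 h.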

[3] = tested on: Rgg-SHP quorum-sensing pathway, Pshp-luxAB; test: Pshp-luxAB reporter in S. agalactiae A909; format: cell-based; details: S. agalactiae (GBS), 5 µM antagonist
How it was run: (§1)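 Reporter strains carry shp-promoter–luxAB fusions on a pLZ12-spec plasmid: Pshp1520 in GBS A909, Pshp2 in GGS, Pshp3 in S. porcinus. S. porcinus was given synthetic SHP. Strains grown in CDM to OD600 0.1 and exposed to 5 µM antagonist. Decanal (1% in mineral oil) supplied as vapour. OD600 and luminescence read at 37°C every 15 min for 8 h; relative luminescence taken as maximum cps/OD600.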

[4] = tested on: Rgg-SHP quorum-sensing pathway, Pshp-luxAB; test: Pshp-luxAB reporter in S. dysgalactiae GGS-LT1; format: cell-based; details: 5 µM antagonist
How it was run: as §1

[5] = tested on: Rgg-SHP quorum-sensing pathway, Pshp-luxAB; test: Pshp-luxAB reporter in S. porcinus NCTC 10999; format: cell-based; details: 5 µM antagonist
How it was run: as §1

[6] = tested on: S. pyogenes strain NZ131 biofilm; test: SHP-dependent biofilm assay, crystal violet staining, strain NZ131; format: cell-based; details: 10 nM SHP2-C8, 20 h
How it was run: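 NZ131 grown overnight in THY at 30°C, diluted 1:100 into CDM, grown at 37°C to late exponential phase, back-diluted to OD600 0.02 in CDM with 10 nM SHP2-C8 and 2-fold dilutions of test compound (5 to 0.156 µM); 0.1% DMSO controls. At OD600 ~0.1 plated in duplicate, 20 h at 37°C, 5% CO2. Saline wash, dry-fixed, 0.2% crystal violet, A595; ≥3 independent experiments, standard errors.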

[7] = tested on: ComR-XIP QS system, PsigX-luxAB; test: PsigX-luxAB reporter; format: cell-based, S. pyogenes; details: 10 µM compound, 100 nM XIP, MGAS315(pWAR200)
How it was run: (§2)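 PsigX-luxAB reporter strains grown in CDM to OD600 0.1 and incubated with 10 µM test compound plus 100 nM XIP. Decanal (1% in mineral oil) supplied as vapour; sealed plate shaken at 37°C. OD600 and luminescence read every 15 min for 8 h; relative luminescence taken as maximum cps/OD600.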

[8] = tested on: ComR-XIP QS system, PsigX-luxAB; test: PsigX-luxAB reporter; format: cell-based, S. mutans; details: 10 µM compound, 100 nM XIP, UA159(pWAR304)
How it was run: as §2

ComR [9] = biological target: T1, ComR; format: binding, S. mutans; details: competition with FITC-XIP
Rgg2 = test: Pshp2-luxAB luciferase reporter assay, Δrgg3 strain BNL178; format: cell-based, S. pyogenes
How it was run: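 Pshp2-luxAB reporter strains grown in CDM to exponential phase (OD600 0.1). Cultures dispensed into wells with 10 nM SHP2-C8 alone or with test compound: 10 µM for the Δrgg3 strain BNL178, 5 µM CsA for the other strains. Decanal (1% in mineral oil) supplied as vapour; plate sealed and shaken continuously at 37°C. OD600 and luminescence read every 15 min for 8 h; relative luminescence taken as maximum cps/OD600.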

FITC-XIP (S. mutans) = test: fluorescence polarisation
[10] = biological target: FITC-SHP2-C8 (Streptococcus pyogenes); test: fluorescence polarisation
[11] = biological target: His6-SUMO-Rgg3 (Streptococcus pyogenes); test: fluorescence polarisation
[12] = read-out: IC50, luciferase assay dose-response

[Cl-].[Na+] [NaCl]
effect on activation of PspeB (luciferase activity) (RopB): abolished luciferase activity

CCCc1nc(C(C)(C)O)c(C(=O)O)n1Cc1ccc(-c2ccccc2-c2nnn[nH]2)cc1 [Olmesartan]
Rgg3 Avg % inhibition (Rgg3): 73% | inhibition (ComR [1]): 1% | inhibition of SHP-induced light production (transcription) [2]: less than 50%

CC(C)(C)NC(=O)[C@@H]1C[C@@H]2CCCC[C@@H]2CN1C[C@@H](O)[C@H](Cc1ccccc1)NC(=O)[C@H](CC(N)=O)NC(=O)c1ccc2ccccc2n1 [Saquinavir mesylate]
Rgg3 Avg % inhibition (Rgg3): 84% | inhibition (ComR [1]): 13% | IC50 [2, 12]: > 10000 nM

CCC(C)(C)C(=O)O[C@H]1C[C@@H](C)C=C2C=C[C@H](C)[C@H](CC[C@@H]3C[C@@H](O)CC(=O)O3)[C@H]21 [Simvastatin]
Rgg3 Avg % inhibition (Rgg3): 85% | inhibition (ComR [1]): 10% | inhibition of SHP-induced light production (transcription) [2]: less than 50% | IC50 [2, 12]: > 10000 nM | effect on culture growth (S. pyogenes cultures): inhibited culture growth

CCCc1nc2c(C)cc(-c3nc4ccccc4n3C)cc2n1Cc1ccc(-c2ccccc2C(=O)O)cc1 [Telmisartan]
Rgg3 Avg % inhibition (Rgg3): 99% | inhibition (ComR [1]): 3% | inhibition of SHP-induced light production (transcription) [2]: less than 50%

C/C=C/C[C@@H](C)C(=O)[C@H]1C(=O)N[C@@H](C(C)C)C(=O)N(C)CC(=O)N(C)[C@@H](CC(C)C)C(=O)N[C@@H](C(C)C)C(=O)N(C)[C@@H](CC(C)C)C(=O)N[C@@H](C)C(=O)N[C@H](C)C(=O)N(C)[C@@H](CC(C)C)C(=O)N(C)[C@@H](CC(C)C)C(=O)N(C)[C@@H](C(C)C)C(=O)N1C [Valspodar, [3′-keto-Bmt1-Val2]-cyclosporine]
fold inhibition of light production [3]: at least 5 fold | fold inhibition of light production [4]: at least 5 fold | fold inhibition of light production ([5]; S. porcinus (GES), sSHP stimulated): at least 5 fold | effect on the S. porcinus strain (in words) ([5]; S. porcinus): only a moderate effect | concentration sufficient to prevent SHP-dependent biofilm development [6]: 0.312 µM | effect on activation of PspeB (luciferase activity) (RopB): unable to block activation of PspeB | effect on light production of PsigX-luxAB [7]: not affected | effect on light production of PsigX-luxAB [8]: not affected | inhibition of SHP-induced light production (transcription) [2]: completely abolished light production | IC50 ([2]; read-out: IC50 (nM), luciferase assay dose-response): 252 nM | IC50 [2, 12]: 500 nM | binding to ComR (ComR [9]): did not bind to ComR | inhibition of transcription in strain with only Rgg2 present (Rgg2): effective at inhibiting transcription | effect on culture growth (S. pyogenes cultures): do not display toxic effects on GAS growth

His6-ComR (S. mutans UA159) (receptor)
Kd (FITC-XIP (S. mutans)): 1000 nM

His6-SUMO-Rgg3 (receptor)
Kd [10]: 160 nM

B1: SHP2-C8 (unlabeled synthetic peptide) (peptide)
peptide: DILIIVGG
Kd [11]: 220 nM
